# Measurements from ChEMBL document CHEMBL1156859, “Novel bis-2,2,6,6-tetramethylpiperidine (bis-TMP) and bis-mecamylamine antagonists at neuronal nicotinic receptors mediating nicotine-evoked dopamine release” (Bioorg Med Chem Lett, 2010).
# Experiments:
# Type in all cases: functional
# [1] = Antagonist activity at nicotinic acetylcholine receptor in rat striatal slices assessed as inhibition of S-(-)-nicotine-induced [3H]dopamine release at 100 nM relative to control
# Method in brief: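 Probe assay on superfused rat striatal slices: 100 nM analog against 10 μM S-(−)-nicotine-evoked [3H]DA release. Inhibition is expressed as a percentage of the nicotine response without analog, i.e. the fractional release evoked under control conditions. Each value comes from at least 3 independent experiments, each in duplicate (n = 3 rats/analog).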
# [2] = Antagonist activity at nicotinic acetylcholine receptor in rat striatal slices assessed as inhibition of S-(-)-nicotine-induced [3H]dopamine release relative to control
# Method in brief: (§1)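 Superfused rat striatal slices were stimulated with 10 μM S-(−)-nicotine, with analog present across 1 nM to 10 μM. Evoked [3H]DA overflow was expressed as a percent of tissue [3H] content and compared with nicotine alone. IC50 and Imax came from iterative nonlinear least-squares curve fitting, using 4-6 independent experiments.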
# [3] = Antagonist activity at nicotinic acetylcholine receptor in rat striatal slices assessed as inhibition of S-(-)-nicotine-induced [3H]dopamine release; method in brief: as §1
Structure (SMILES),inhibition at 0.1 µM [1] [%],Imax [2] [%],IC50 [3] [nM]
Cc1ccc[n+](CCCC#Cc2cc(C#CCCC[n+]3cccc(C)c3)cc(C#CCCC[n+]3cccc(C)c3)c2)c1.[Br-].[Br-].[Br-],40,67,0.2
Cc1ccc[n+](CCCCCCCCCCCC[n+]2cccc(C)c2)c1.[Br-].[Br-],–,78,2
CN(CCCC#Cc1cc(C#CCCCN(C)[C@@]2(C)[C@@H]3CC[C@@H](C3)C2(C)C)cc(C#CCCCN(C)[C@@]2(C)[C@@H]3CC[C@@H](C3)C2(C)C)c1)[C@@]1(C)[C@@H]2CC[C@@H](C2)C1(C)C,73,62,107
CC1(C)CCCC(C)(C)N1CCCCCCCCCCCCCN1C(C)(C)CCCC1(C)C,56,87,2.2
CN(CCCCCCCCCCCN(C)[C@@]1(C)[C@@H]2CC[C@@H](C2)C1(C)C)[C@@]1(C)[C@@H]2CC[C@@H](C2)C1(C)C,35,90,319
CC1(C)CCCC(C)(C)N1CCCCCCCCCCCCN1C(C)(C)CCCC1(C)C,36,–,–
CC1(C)CCCC(C)(C)N1CCCCCCCCCCCN1C(C)(C)CCCC1(C)C,22,–,–
CC1(C)CCCC(C)(C)N1CCCCCCCCN1C(C)(C)CCCC1(C)C,18,–,–
CC1(C)CCCC(C)(C)N1CCCCCCCCCCN1C(C)(C)CCCC1(C)C,5,–,–
CN(CCCCCCCCCCCCCN(C)[C@@]1(C)[C@@H]2CC[C@@H](C2)C1(C)C)[C@@]1(C)[C@@H]2CC[C@@H](C2)C1(C)C,52,83,46
